Test results: ChEMBL document CHEMBL4190216, “Asymmetric 1,5-diarylpenta-1,4-dien-3-ones: Antiproliferative activity in prostate epithelial cell models and pharmacokinetic studies” (Eur J Med Chem, 2017)

What was measured:
PC-3 [1] = assay: Antiproliferative activity against human PC3 cells assessed as decrease in cell viability after 3 days by WST assay; format: functional, cell-based; conditions: PC-3, 72 h
In short: (§1)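 Cells were seeded at 3,200 per well. PC-3 and LNCaP were grown in RPMI-1640 and DU-145 in EMEM, each with 10% FBS and 1% penicillin/streptomycin, at 37 °C and 5% CO2. Cells were exposed for 3 days to at least five concentrations, with DMSO as vehicle control. WST-1 reagent was then added for 3 h at 37 °C and absorbance read at 430 nm. IC50 came from linear inhibition, averaged over triplicates.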

DU-145 [2] = assay: Antiproliferative activity against human DU145 cells assessed as decrease in cell viability after 3 days by WST assay; format: functional, cell-based; conditions: DU-145, 72 h; in short: as §1
LNCaP = assay: Antiproliferative activity against human LNCAP cells assessed as decrease in cell viability after 3 days by WST assay; format: functional, cell-based; conditions: 72 h; in short: as §1
DU-145 [3] = assay: Potency index, ratio of curcumin IC50 to test compound IC50 for human DU145 cells; format: functional
PWR-1E [4] = assay: Antiproliferative activity against human PWR-1E cells expressing androgen receptor and PSA assessed as decrease in cell viability after 3 days by WST assay; format: functional, cell-based; conditions: 72 h
In short: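 Non-malignant prostate epithelial PWR-1E (adenovirus 12/SV40-immortalized) was seeded at 5,000 per well. Cells were exposed for 3 days at 37 °C in a CO2 incubator to at least five concentrations, with DMSO as vehicle control. WST-1 reagent was then added for 3 h at 37 °C and absorbance read at 430 nm. IC50 came from linear inhibition, as the mean of triplicate determinations.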

PWR-1E [5] = assay: Potency index, ratio of curcumin IC50 to test compound IC50 for human PWR-1E cells expressing androgen receptor and PSA; format: functional
VCaP = assay: Antiproliferative activity against human VCaP cells expressing androgen receptor splice variants assessed as decrease in cell viability after 5 days by trypan blue exclusion assay; format: functional, cell-based; conditions: 120 h
[6] = Plasma concentration in Sprague-Dawley rat at 10 mg/kg administered via oral gavage measured at 1 hr by HPLC-MS/MS analysis; format: ADME, organism-based
[7] = Plasma concentration in Sprague-Dawley rat at 10 mg/kg administered via oral gavage measured at 3 hrs by HPLC-MS/MS analysis; format: ADME, organism-based
[8] = Plasma concentration in Sprague-Dawley rat at 10 mg/kg administered via oral gavage measured at 6 hrs by HPLC-MS/MS analysis; format: ADME, organism-based
[9] = Plasma concentration in Sprague-Dawley rat at 10 mg/kg administered via oral gavage measured after 1 day by HPLC-MS/MS analysis; format: ADME, organism-based
[10] = Tmax in Sprague-Dawley rat at 10 mg/kg administered via oral gavage by HPLC-MS/MS analysis; format: ADME, organism-based; conditions: in vivo
[11] = Cmax in Sprague-Dawley rat at 10 mg/kg administered via oral gavage by HPLC-MS/MS analysis; format: ADME, organism-based; parameters: dose 10 mg/kg, route oral; conditions: in vivo
[12] = AUC in Sprague-Dawley rat at 10 mg/kg administered via oral gavage by HPLC-MS/MS analysis; format: ADME, organism-based; conditions: in vivo
Rattus norvegicus = assay: Acute toxicity in Sprague-Dawley rat at 10 mg/kg administered via oral gavage; format: organism-based; conditions: in vivo
In short: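 Male Sprague-Dawley rats (250–300 g, n = 4) each received a single 10 mg/kg oral gavage dose. The vehicle was 5% DMSO, 40% polyethylene glycol 400 and 55% saline. Blood was drawn from the lateral tail vein at 1, 3, 6 and 24 h for plasma drug levels. Toxicity was scored as observed deaths after dosing.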

[13] = Drug metabolism in human liver microsomes assessed as (1E,4E)-1-(1-sec-butyl-4-hydroxy-1H-imidazol-2-yl)-5-(2-methyl-4-(trifluoromethyl)thiazol-5-yl)penta-1,4-dien-3-one formation at 10 mM after 60 mins by UHPLC analysis; format: ADME, microsome
In short: (§2)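 Pooled human liver microsomes in potassium phosphate buffer (pH 7.4) with NADPH solutions A and B were preincubated for 5 min at 37 °C. Compound was then added from a 10 mM stock (3 μL into 300 μL total) and incubated 60 min at 37 °C. Reactions were quenched with an equal volume of methanol and centrifuged (10,000 × g, 4 min, 4 °C). Supernatant went to UHPLC–high-resolution MS for metabolite identification.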

[14] = Drug metabolism in human liver microsomes assessed as (1Z,4E)-1-(1-sec-butyl-1H-imidazol-2-yl)-1-hydroxy-5-(2-methyl-4-(trifluoromethyl)thiazol-5-yl)penta-1,4-dien-3-one formation at 10 mM after 60 mins by UHPLC analysis; format: ADME, microsome; in short: as §2
[15] = Drug metabolism in human liver microsomes assessed as (1Z,4E)-5-(1-sec-butyl-1H-imidazol-2-yl)-1-hydroxy-1-(2-methyl-4-(trifluoromethyl)thiazol-5-yl)penta-1,4-dien-3-one formation at 10 mM after 60 mins by UHPLC analysis; format: ADME, microsome; in short: as §2
PC-3 [16] = assay: Cell cycle arrest in human PC3 cells assessed as accumulation at G2 phase at 5 uM after 16 hrs by propidium iodide staining-based flow cytometric method (reference value: 25 to 28%); format: functional
PC-3 [17] = assay: Induction of apoptosis in human PC3 cells assessed as viable cells at 10 uM after 16 hrs by F2N12S/CYTOX AADvanced double staining-based flow cytometric method (reference value: 95%); format: functional; conditions: PC-3, 16 h, read-out: Activity
PC-3 [18] = assay: Induction of apoptosis in human PC3 cells assessed as late apoptotic/necrotic cells at 15 uM after 16 hrs by F2N12S/CYTOX AADvanced double staining-based flow cytometric method (reference value: 3%); format: functional
PC-3 [19] = assay: Induction of apoptosis in human PC3 cells assessed as early apoptotic cells at 5 uM after 16 hrs by F2N12S/CYTOX AADvanced double staining-based flow cytometric method (reference value: 2%); format: functional
PC-3 [20] = assay: Induction of apoptosis in human PC3 cells assessed as late apoptotic/necrotic cells at 5 uM after 16 hrs by F2N12S/CYTOX AADvanced double staining-based flow cytometric method (reference value: 3%); format: functional
PC-3 [21] = assay: Induction of apoptosis in human PC3 cells assessed as early apoptotic cells at 20 uM after 16 hrs by F2N12S/CYTOX AADvanced double staining-based flow cytometric method (reference value: 2%); format: functional
PC-3 [22] = assay: Induction of apoptosis in human PC3 cells assessed as late apoptotic/necrotic cells at 20 uM after 16 hrs by F2N12S/CYTOX AADvanced double staining-based flow cytometric method (reference value: 3%); format: functional
PC-3 [23] = assay: Induction of apoptosis in human PC3 cells assessed as early apoptotic cells at 30 uM after 16 hrs by F2N12S/CYTOX AADvanced double staining-based flow cytometric method (reference value: 2%); format: functional
PC-3 [24] = assay: Induction of apoptosis in human PC3 cells assessed as late apoptotic/necrotic cells at 30 uM after 16 hrs by F2N12S/CYTOX AADvanced double staining-based flow cytometric method (reference value: 3%); format: functional
PC-3 [25] = assay: Induction of apoptosis in human PC3 cells assessed as viable cells at 40 uM after 16 hrs by F2N12S/CYTOX AADvanced double staining-based flow cytometric method (reference value: 95%); format: functional; conditions: PC-3, 16 h, read-out: Activity
PC-3 [26] = assay: Induction of apoptosis in human PC3 cells assessed as late apoptotic/necrotic cells at 40 uM after 16 hrs by F2N12S/CYTOX AADvanced double staining-based flow cytometric method (reference value: 3%); format: functional
[27] = Retention time of the compound; format: physicochemical

## CCC(C)n1ccnc1/C=C/C(=O)/C=C/c1sc(C)nc1C(F)(F)F (stereo not given)
PC-3 [1]
  IC50: 230 nM
DU-145 [2]
  IC50: 350 nM
LNCaP
  IC50: 220 nM
DU-145 [3]
  Ratio IC50: 75
PWR-1E [4]
  IC50: 110 nM
PWR-1E [5]
  Ratio IC50: 81
VCaP
  IC50: 350 nM
[6]
  concentration at 1 h: 361 ng/mL
[7]
  concentration at 3 h: 672 ng/mL
[8]
  concentration at 6 h: 1940 ng/mL
[9]
  concentration at 24 h: 230 ng/mL
[10]
  Tmax: 6 h
[11]
  Cmax: 5.27 µM
[12]
  AUC: 24700 ng·h/mL
Rattus norvegicus
  Activity: Non-Toxic
[13]
  Drug metabolism: Metabolite_Detected
[14]
  Drug metabolism: Metabolite_Detected
[15]
  Drug metabolism: Metabolite_Detected
PC-3 [16]
  Activity: 18%
PC-3 [17]
  viability at 10 µM: 49%
PC-3 [18]
  Activity: 33%
PC-3 [19]
  Activity: 11%
PC-3 [20]
  Activity: 39%
PC-3 [21]
  Activity: 26%
PC-3 [22]
  Activity: 23%
PC-3 [23]
  Activity: 20%
PC-3 [24]
  Activity: 46%
PC-3 [25]
  viability at 40 µM: 22%
PC-3 [26]
  Activity: 53%
[27]
  Retention_time: 4.35 min
